Test results reported in ChEMBL document CHEMBL4257478, “Design, synthesis and evaluation of (R)-3-(7-(methyl(7H-pyrrolo[2,3-d]pyrimidin-4-yl)amino)-5-azaspiro[2.4]heptan-5-yl)-3-oxopropanenitrile as a JAK1-selective inhibitor” (Medchemcomm, 2018).

How the values were obtained:
[1] = target: Tyrosine-protein kinase JAK2 (Homo sapiens, UniProt O60674); experiment: Inhibition of human JAK2 using KTFCGTPEYLAPEVRREPRILSEEEQEMFRDFDYIADWC as substrate after 40 mins in presence of [gamma-33P-ATP] by scintillation counting method
Chain of Tyrosine-protein kinase JAK2 (O60674 whole entry): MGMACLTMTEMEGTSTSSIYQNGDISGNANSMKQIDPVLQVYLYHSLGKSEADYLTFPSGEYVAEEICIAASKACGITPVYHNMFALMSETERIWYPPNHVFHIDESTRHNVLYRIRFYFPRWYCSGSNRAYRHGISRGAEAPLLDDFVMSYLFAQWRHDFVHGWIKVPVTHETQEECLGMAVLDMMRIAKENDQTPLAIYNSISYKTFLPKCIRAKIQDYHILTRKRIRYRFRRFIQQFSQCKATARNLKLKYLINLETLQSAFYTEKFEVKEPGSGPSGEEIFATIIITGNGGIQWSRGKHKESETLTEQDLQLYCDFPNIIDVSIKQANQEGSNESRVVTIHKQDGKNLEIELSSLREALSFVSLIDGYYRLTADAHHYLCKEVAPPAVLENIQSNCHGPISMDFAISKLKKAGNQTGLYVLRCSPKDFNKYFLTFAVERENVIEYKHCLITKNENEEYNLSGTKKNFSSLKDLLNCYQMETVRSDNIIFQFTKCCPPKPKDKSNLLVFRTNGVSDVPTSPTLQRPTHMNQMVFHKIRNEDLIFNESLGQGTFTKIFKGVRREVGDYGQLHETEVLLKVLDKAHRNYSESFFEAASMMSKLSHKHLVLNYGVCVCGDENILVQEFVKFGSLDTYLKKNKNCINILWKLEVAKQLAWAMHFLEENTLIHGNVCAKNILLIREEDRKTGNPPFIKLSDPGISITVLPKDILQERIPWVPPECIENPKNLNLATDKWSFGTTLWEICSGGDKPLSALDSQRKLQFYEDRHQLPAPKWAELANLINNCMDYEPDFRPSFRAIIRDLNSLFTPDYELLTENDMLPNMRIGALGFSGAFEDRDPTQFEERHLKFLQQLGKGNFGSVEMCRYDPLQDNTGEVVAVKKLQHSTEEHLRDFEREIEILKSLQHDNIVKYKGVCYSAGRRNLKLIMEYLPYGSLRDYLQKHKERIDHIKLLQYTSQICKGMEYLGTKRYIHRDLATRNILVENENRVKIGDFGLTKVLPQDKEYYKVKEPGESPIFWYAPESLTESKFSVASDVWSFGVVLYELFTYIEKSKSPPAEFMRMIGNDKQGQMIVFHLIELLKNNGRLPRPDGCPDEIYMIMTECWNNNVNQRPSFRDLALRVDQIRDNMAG

Homo sapiens = species on record: Homo sapiens; experiment: Selectivity index, ratio of IC50 for human JAK2 to IC50 for human JAK1
Procedure, shortened: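 Kinase activity assays run as a commercial service at Km ATP; IC50 values fitted from concentration-response data; ratio of JAK2 to JAK1 IC50.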

[2] = target: Tyrosine-protein kinase JAK1 (Homo sapiens, UniProt P23458); experiment: Inhibition of human JAK1 using GEEPLYWSFPAKKK as substrate after 40 mins in presence of [gamma-33P-ATP] by scintillation counting method
Chain of Tyrosine-protein kinase JAK1 (P23458 whole entry): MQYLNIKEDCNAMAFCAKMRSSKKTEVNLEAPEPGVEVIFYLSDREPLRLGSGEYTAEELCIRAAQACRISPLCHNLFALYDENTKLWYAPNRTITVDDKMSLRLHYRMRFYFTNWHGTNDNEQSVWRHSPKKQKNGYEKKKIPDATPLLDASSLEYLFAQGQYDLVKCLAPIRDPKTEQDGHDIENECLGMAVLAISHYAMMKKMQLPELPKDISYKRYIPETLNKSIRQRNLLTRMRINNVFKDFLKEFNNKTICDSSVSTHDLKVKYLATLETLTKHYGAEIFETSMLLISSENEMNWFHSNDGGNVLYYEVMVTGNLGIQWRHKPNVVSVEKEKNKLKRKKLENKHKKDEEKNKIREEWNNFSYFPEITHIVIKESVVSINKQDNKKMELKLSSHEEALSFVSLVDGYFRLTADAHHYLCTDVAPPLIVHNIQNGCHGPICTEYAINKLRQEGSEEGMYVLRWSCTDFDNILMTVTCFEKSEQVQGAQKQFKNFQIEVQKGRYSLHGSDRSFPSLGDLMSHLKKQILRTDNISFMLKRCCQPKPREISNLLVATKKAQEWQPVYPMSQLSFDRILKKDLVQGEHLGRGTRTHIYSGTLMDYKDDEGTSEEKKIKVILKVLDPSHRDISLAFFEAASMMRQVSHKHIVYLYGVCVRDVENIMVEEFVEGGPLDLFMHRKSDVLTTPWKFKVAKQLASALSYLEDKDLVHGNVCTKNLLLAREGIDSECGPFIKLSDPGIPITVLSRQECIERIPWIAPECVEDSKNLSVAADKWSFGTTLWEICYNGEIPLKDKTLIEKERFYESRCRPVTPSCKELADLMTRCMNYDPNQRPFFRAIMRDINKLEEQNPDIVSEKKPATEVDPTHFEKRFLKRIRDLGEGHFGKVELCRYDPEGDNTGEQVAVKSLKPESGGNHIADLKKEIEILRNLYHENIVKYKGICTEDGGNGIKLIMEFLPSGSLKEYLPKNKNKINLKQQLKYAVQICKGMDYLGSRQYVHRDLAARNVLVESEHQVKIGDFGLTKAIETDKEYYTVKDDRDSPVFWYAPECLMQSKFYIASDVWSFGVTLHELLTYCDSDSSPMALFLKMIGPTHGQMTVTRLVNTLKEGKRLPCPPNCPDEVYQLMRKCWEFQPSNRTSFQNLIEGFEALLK

Structure (SMILES) | IC50 [1] | Ratio IC50 (Homo sapiens) | IC50 [2]
CN(c1ncnc2[nH]ccc12)[C@H]1CN(C(=O)c2ccccc2C(F)(F)F)CC12CC2 | 9100 nM | 18 | 500 nM
CN(c1ncnc2[nH]ccc12)[C@H]1CN(S(=O)(=O)c2ccccc2C#N)CC12CC2 | 480 nM | 9.6 | 50 nM
CN(c1ncnc2[nH]ccc12)[C@H]1CN(C(=O)Nc2ccccc2-c2ccccc2)CC12CC2 | 9100 nM | 6.1 | 1500 nM
CN(c1ncnc2[nH]ccc12)[C@H]1CN(C(=S)Nc2cc(C(F)(F)F)cc(C(F)(F)F)c2)CC12CC2 | 11000 nM | 23 | 470 nM
CN(c1ncnc2[nH]ccc12)[C@H]1CN(S(=O)(=O)c2cccc([N+](=O)[O-])c2)CC12CC2 | 5.5 nM | 3.9 | 1.4 nM
CN(c1ncnc2[nH]ccc12)[C@H]1CN(C(=S)CC#N)CC12CC2 | 160 nM | 8 | 20 nM
CC(C)S(=O)(=O)N1C[C@H](N(C)c2ncnc3[nH]ccc23)C2(CC2)C1 | 130 nM | 6.5 | 20 nM
CN(c1ncnc2[nH]ccc12)[C@H]1CN(C(=O)Nc2ccc(F)cc2)CC12CC2 | 1000 nM | 43 | 23 nM
CN(c1ncnc2[nH]ccc12)[C@H]1CN(S(=O)(=O)c2cccc(F)c2)CC12CC2 | 8.4 nM | 3 | 2.8 nM
CN(c1ncnc2[nH]ccc12)[C@H]1CN(Cc2ccccc2)CC12CC2 | 98000 nM | 820 | 120 nM
CCCCN1C[C@H](N(C)c2ncnc3[nH]ccc23)C2(CC2)C1 | 15000 nM | 65 | 230 nM
CN(c1ncnc2[nH]ccc12)[C@H]1CN(C(=O)CN=[N+]=[N-])CC12CC2 | 250 nM | 12 | 21 nM
CN(c1ncnc2[nH]ccc12)[C@H]1CN(C(=O)c2ccco2)CC12CC2 | 930 nM | 18 | 53 nM
COc1ccc(S(=O)(=O)N2C[C@H](N(C)c3ncnc4[nH]ccc34)C3(CC3)C2)cc1 | 180 nM | 19 | 9.3 nM
CN(c1ncnc2[nH]ccc12)[C@H]1CN(S(=O)(=O)c2ccc(F)cc2)CC12CC2 | 50 nM | 5.3 | 9.4 nM
CN(c1ncnc2[nH]ccc12)[C@H]1CN(C(=O)Nc2cc(Cl)ccc2Cl)CC12CC2 | 2800 nM | 52 | 54 nM
CC(C)C(=O)N1C[C@H](N(C)c2ncnc3[nH]ccc23)C2(CC2)C1 | 2800 nM | 16 | 170 nM
CN(c1ncnc2[nH]ccc12)[C@H]1CN(S(=O)(=O)N2CCOCC2)CC12CC2 | 260 nM | 8.4 | 31 nM
CN(c1ncnc2[nH]ccc12)[C@H]1CN(S(=O)(=O)N2CCCCC2)CC12CC2 | 150 nM | 10 | 15 nM
CN(c1ncnc2[nH]ccc12)[C@H]1CN(C(=O)c2cccnc2)CC12CC2 | 7800 nM | 49 | 160 nM
CN(c1ncnc2[nH]ccc12)[C@H]1CN(C(=O)C2CC2)CC12CC2 | 1200 nM | 7.1 | 170 nM
CN(c1ncnc2[nH]ccc12)[C@H]1CN(C(=O)Nc2ccc(Cl)cc2Cl)CC12CC2 | 4700 nM | 39 | 120 nM
CN(c1ncnc2[nH]ccc12)[C@H]1CN(C(=O)NC2CCCCC2)CC12CC2 | 4400 nM | 64 | 69 nM

Structure (SMILES) | IC50 [1] | Ratio IC50 (Homo sapiens) | IC50 [2]
CN(c1ncnc2[nH]ccc12)[C@H]1CN(C(=O)c2ccc(C#N)cc2)CC12CC2 | 4500 nM | 24 | 190 nM
CN(c1ncnc2[nH]ccc12)[C@H]1CN(C(=O)c2cccc(C(F)(F)F)c2)CC12CC2 | 11000 nM | 26 | 420 nM
CN(c1ncnc2[nH]ccc12)[C@H]1CN(S(=O)(=O)c2ccc(C#N)cc2)CC12CC2 | 1100 nM | 110 | 9.8 nM
CN(c1ncnc2[nH]ccc12)[C@H]1CN(S(=O)(=O)c2ccccc2)CC12CC2 | 51 nM | 5.7 | 9 nM
CN(c1ncnc2[nH]ccc12)[C@H]1CN(C(=O)Nc2ccc(Cl)c(Cl)c2)CC12CC2 | 1300 nM | 33 | 40 nM
Cc1ccc(NC(=O)N2C[C@H](N(C)c3ncnc4[nH]ccc34)C3(CC3)C2)cc1Cl | 1300 nM | 15 | 85 nM
CN(c1ncnc2[nH]ccc12)[C@H]1CN(C(=O)Nc2ccccc2)CC12CC2 | 420 nM | 35 | 12 nM
CN(c1ncnc2[nH]ccc12)[C@H]1CN(S(=O)(=O)c2ccccc2[N+](=O)[O-])CC12CC2 | 470 nM | 18 | 26 nM
CN(c1ncnc2[nH]ccc12)[C@H]1CN(S(=O)(=O)c2ccccc2F)CC12CC2 | 97 nM | 7.5 | 13 nM
CN(c1ncnc2[nH]ccc12)[C@H]1CN(C(=O)c2ccncc2)CC12CC2 | 6500 nM | 46 | 140 nM
CNC(=O)CC(=O)N1C[C@H](N(C)c2ncnc3[nH]ccc23)C2(CC2)C1 | 13000 nM | 19 | 670 nM
CN(c1ncnc2[nH]ccc12)[C@H]1CN(S(=O)(=O)c2ccc3ccccc3c2)CC12CC2 | 150 nM | 8.8 | 17 nM
CC(=O)NCC(=O)N1C[C@H](N(C)c2ncnc3[nH]ccc23)C2(CC2)C1 | 16000 nM | 31 | 520 nM
CN(c1ncnc2[nH]ccc12)[C@H]1CN(C(=O)c2cccc(C#N)c2)CC12CC2 | 7400 nM | 74 | 100 nM
CN(c1ncnc2[nH]ccc12)[C@H]1CN(S(=O)(=O)c2ccc(C(F)(F)F)cc2)CC12CC2 | 1400 nM | 88 | 16 nM
CCCS(=O)(=O)N1C[C@H](N(C)c2ncnc3[nH]ccc23)C2(CC2)C1 | 36 nM | 5.2 | 6.9 nM
CCCCNC(=O)N1C[C@H](N(C)c2ncnc3[nH]ccc23)C2(CC2)C1 | 2800 nM | 37 | 75 nM
CC(C)COC(=O)N1C[C@H](N(C)c2ncnc3[nH]ccc23)C2(CC2)C1 | 1200 nM | 35 | 34 nM
CC(=O)N1CCC(C(=O)N2C[C@H](N(C)c3ncnc4[nH]ccc34)C3(CC3)C2)CC1 | 2500 nM | 14 | 180 nM
CC(C)CC(=O)N1C[C@H](N(C)c2ncnc3[nH]ccc23)C2(CC2)C1 | 1100 nM | 14 | 77 nM
CN(c1ncnc2[nH]ccc12)[C@H]1CN(C(=O)c2ccccc2)CC12CC2 | 6300 nM | 42 | 150 nM
CN(c1ncnc2[nH]ccc12)[C@H]1CN(C(=O)Nc2cccc(Cl)c2Cl)CC12CC2 | 1300 nM | 18 | 74 nM
CN(c1ncnc2[nH]ccc12)[C@H]1CN(S(=O)(=O)c2ccc([N+](=O)[O-])cc2)CC12CC2 | 30 nM | 4.8 | 6.3 nM
